Test results as given in ChEMBL document CHEMBL1146087, “1,4-Benzodiazepines as inhibitors of respiratory syncytial virus” (J Med Chem, 2006).

What was measured:
[1] = Cmax in Sprague-Dawley rat at 20 mg/kg, po; type: ADME, organism-based; parameters: dose 20 mg/kg, route oral; conditions: in vivo
[2] = Tmax in Sprague-Dawley rat at 20 mg/kg, po; type: ADME, organism-based; parameters: dose 20 mg/kg, route oral; conditions: in vivo
[3] = Half life in Sprague-Dawley rat at 20 mg/kg, po; type: ADME, organism-based; parameters: dose 20 mg/kg, route oral; conditions: in vivo
[4] = Apparent oral clearance in Sprague-Dawley rat at 20 mg/kg, po; type: ADME, organism-based; parameters: dose 20 mg/kg, route oral; conditions: in vivo
Rattus norvegicus [5] = experiment: Volume of distribution in Sprague-Dawley rat at 20 mg/kg, po; type: ADME, organism-based; parameters: dose 20 mg/kg, route oral; conditions: in vivo
HEp-2 = experiment: Cytotoxicity against Hep2 cell at 50 uM; type: functional, cell-based; conditions: Homo sapiens
Outline: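 Run alongside the whole-cell antiviral XTT assay, without virus, to measure compound toxicity to the cells. The read-out is XTT.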

[6] = tested on: Respiratory syncytial virus; experiment: Antiviral activity against RSV RSS in Hep2 cells by ELISA; type: functional, organism-based; conditions: human respiratory syncytial virus, HEp-2
[7] = tested on: Respiratory syncytial virus; experiment: Antiviral activity against RSV Long in Hep2 cells by ELISA; type: functional, organism-based; conditions: human respiratory syncytial virus, HEp-2
[8] = tested on: Respiratory syncytial virus; experiment: Antiviral activity against RSV B in Hep2 cells by ELISA; type: functional, organism-based; conditions: human respiratory syncytial virus, HEp-2
[9] = tested on: Respiratory syncytial virus; experiment: Antiviral activity against RSV RSS in Hep2 cells by plaque assay; type: functional, organism-based; conditions: human respiratory syncytial virus, HEp-2
[10] = tested on: Respiratory syncytial virus; experiment: Antiviral activity against RSV Long in Hep2 cells by plaque assay; type: functional, organism-based; conditions: human respiratory syncytial virus, HEp-2
[11] = tested on: Respiratory syncytial virus; experiment: Antiviral activity against RSV B in Hep2 cells by plaque assay; type: functional, organism-based; conditions: human respiratory syncytial virus, HEp-2
Rattus norvegicus [12] = experiment: Volume of distribution in Sprague-Dawley rat at 2 mg/kg, po; type: ADME, organism-based; parameters: dose 2 mg/kg, route oral; conditions: in vivo
[13] = Oral bioavailability in Sprague-Dawley rat at 2 mg/kg, po; type: ADME, organism-based; conditions: in vivo
[14] = Volume of distribution in Sprague-Dawley rat at 2 mg/kg, iv; type: ADME, organism-based; parameters: dose 2 mg/kg, route intravenous; conditions: in vivo, read-out: Vdss
[15] = tested on: Respiratory syncytial virus; experiment: Antiviral activity against RSV RSS in Hep2 cells by whole cell XTT assay; type: functional, organism-based; conditions: human respiratory syncytial virus, HEp-2
Outline: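 Primary whole-cell assay with XTT read-out of infected cells. Parallel cultures without virus were run to measure compound cytotoxicity. IC50 values were derived.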

[16] = tested on: Respiratory syncytial virus; experiment: Antiviral activity against RSV A2 in Hep2 cells by plaque assay; type: functional, organism-based; conditions: human respiratory syncytial virus, A2, HEp-2
[17] = Cmax in Sprague-Dawley rat at 2 mg/kg, iv; type: ADME, organism-based; parameters: dose 2 mg/kg, route intravenous; conditions: in vivo
[18] = Cmax in Sprague-Dawley rat at 2 mg/kg, po; type: ADME, organism-based; parameters: dose 2 mg/kg, route oral; conditions: in vivo
[19] = Tmax in Sprague-Dawley rat at 2 mg/kg, iv; type: ADME, organism-based; parameters: dose 2 mg/kg, route intravenous; conditions: in vivo
[20] = Tmax in Sprague-Dawley rat at 2 mg/kg, po; type: ADME, organism-based; parameters: dose 2 mg/kg, route oral; conditions: in vivo
[21] = Half life in Sprague-Dawley rat at 2 mg/kg, iv; type: ADME, organism-based; parameters: dose 2 mg/kg, route intravenous; conditions: in vivo
[22] = Half life in Sprague-Dawley rat at 2 mg/kg, po; type: ADME, organism-based; parameters: dose 2 mg/kg, route oral; conditions: in vivo
[23] = Clearance in Sprague-Dawley rat at 2 mg/kg, iv; type: ADME, organism-based; parameters: dose 2 mg/kg, route intravenous; conditions: in vivo
[24] = Cmax in Sprague-Dawley rat at 25 mg/kg, po; type: ADME, organism-based; parameters: dose 25 mg/kg, route oral; conditions: in vivo
[25] = Tmax in Sprague-Dawley rat at 25 mg/kg, po; type: ADME, organism-based; parameters: dose 25 mg/kg, route oral; conditions: in vivo
[26] = Half life in Sprague-Dawley rat at 25 mg/kg, po; type: ADME, organism-based; parameters: dose 25 mg/kg, route oral; conditions: in vivo
[27] = Apparent oral clearance in Sprague-Dawley rat at 25 mg/kg, po; type: ADME, organism-based; parameters: dose 25 mg/kg, route oral; conditions: in vivo
[28] = Apparent oral clearance in Sprague-Dawley rat at 2 mg/kg, po; type: ADME, organism-based; parameters: dose 2 mg/kg, route oral; conditions: in vivo
Rattus norvegicus [29] = experiment: Volume of distribution in Sprague-Dawley rat at 25 mg/kg, po; type: ADME, organism-based; parameters: dose 25 mg/kg, route oral; conditions: in vivo

| Compound | Cmax [1] [ng/mL] | Tmax [2] [h] | half-life [3] [min] | CL/F [4] [mL/min/kg] | Vdss (Rattus norvegicus [5]) [L/kg] | Activity (HEp-2) | IC50 [6] [nM] | IC50 [7] [nM] | IC50 [8] [nM] | IC50 [9] [nM] | IC50 [10] [nM] | IC50 [11] [nM] | bioavailability [13] [%] | Vd [14] [L/kg] | IC50 [15] [µM] | Cmax [17] [ng/mL] | Cmax [18] [ng/mL] | Tmax [19] [min] | Tmax [20] [h] | half-life [21] [min] | further results |
| --- | --- | --- | --- | --- | --- | --- | --- | --- | --- | --- | --- | --- | --- | --- | --- | --- | --- | --- | --- | --- | --- |
| COc1cc([N+](=O)[O-])ccc1C(=O)NC1N=C(c2ccccc2)c2ccccc2NC1=O (stereo unspecified) | 1670 | 3 | 348 | 18.8 | 9.8 | Not toxic | 2500 | 1200 | 1300 | 1800 | 900 | < 300 |  |  |  |  |  |  |  |  |  |
| O=C(Nc1ccccc1F)NC1N=C(c2ccccc2)c2ccccc2NC1=O (stereo unspecified) |  |  |  |  |  | Not toxic | 2700 | 2500 | 1900 | 3000 | 2200 | 750 | 76 | 2.5 | 3.3 | 1530 | 386 | 4.8 | 2.6 | 222 | Vdss (Rattus norvegicus [12]): 7.5 L/kg; IC50 [16]: 2800 nM; half-life [22]: 486 min |
| COc1ccccc1C(=O)NC1N=C(c2ccccc2)c2ccccc2NC1=O (stereo unspecified) |  |  |  |  |  | Not toxic |  |  |  |  |  |  | 4 | 2.4 | 2.3 | 798 | 19.3 | 4.8 | 0.8 | 24 | clearance [23]: 71.2 mL/min/kg |
| COc1cc(Cl)ccc1C(=O)NC1N=C(c2ccccc2)c2ccccc2NC1=O (stereo unspecified) | 273 | 1 | 162 | 288 | 98.3 | Not toxic |  |  |  |  |  |  |  |  | 5.9 |  |  |  |  |  |  |
| CC(=O)NC1N=C(c2ccccc2)c2ccccc2NC1=O (stereo unspecified) |  |  |  |  |  | Not toxic | 9300 | 17600 | 17800 | 7100 | 7200 | 3600 | 77 | 2.2 | 8.6 | 2400 | 616 | 4.8 | 2.6 | 300 | Vdss (Rattus norvegicus [12]): 4.2 L/kg; Cmax [24]: 7930 ng/mL; Tmax [25]: 1.5 h; half-life [26]: 264 min; half-life [22]: 354 min; CL/F [27]: 7.3 mL/min/kg; clearance [23]: 5.3 mL/min/kg; CL/F [28]: 4.9 mL/min/kg; Vdss (Rattus norvegicus [29]): 2.7 L/kg |
